# Reference: ChEMBL document CHEMBL4513216, “Probing the Open Global Health Chemical Diversity Library for Multistage-Active Starting Points for Next-Generation Antimalarials” (ACS Infect Dis, 2020)
# Assay: Toxicity liver stage against HepG2, at 10uM
# Assay type: cell-based
# Parameters: test concentration 10 uM, cell line HepG2-A16-CD81EGFP
# Conditions: human, HepG2-A16-CD81EGFP cells; read-out: INHIBITION
# How it was run: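 Uninfected HepG2-A16-CD81EGFP cells, 3 × 10^3 per well, 1536-well, plated on prespotted compound at 10 μM final, parasite-free screening media added to match infected plates; puromycin 10 μM positive, DMSO 0.5% negative; run in parallel with 48 h PbLuc assay at 37 °C, 5% CO2; viability by CellTiter-Glo luminescence, normalized to controls.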
row,SMILES,cytotoxicity at 10 µM [%]
1,COc1ccc(C(=O)C2CCCN(Cc3ccon3)C2)c(OC)c1 (stereo not given),-4.46
2,C1CCC(OCCN2CCN(CCOC3CCCCC3)CC2)CC1,-0.434
3,Cc1ccc(CNC[C@H]2Cn3cc(-c4ccccc4)nc3CO2)cc1,-9.43
4,Cn1nc(COCC2CC2)c2c1CCN(C(=O)c1ccno1)C2,6.8
5,CNC(=O)[C@H]1CC[C@@H]2[C@@H](CCN2c2ncccn2)O1,6.25
6,O=S(=O)(C1CC1)N1CC[C@]2(C[C@@H](OCC3CCOCC3)CO2)C1,8.13
7,CCC(CC)C(=O)N1CCN(C)c2ncccc2C1,-3
8,COC(=O)c1c(Cl)c(C2CC2)nc2onc(C)c12,10.1
9,c1cc(NC2CC3(CCN(Cc4cscn4)C3)C2)ncn1 (stereo not given),-2.28
10,COc1cc([C@@H]2N[C@H](c3nccs3)Cc3ccsc32)cc(OC)c1OC,8.71
11,CNC(=O)C1CN(C(C)C)CCN1c1ncccn1 (stereo not given),1.22
12,Cc1ncc(CN2CCc3c(nc4cc(C5CC5)nn4c3O)C2)n1C,6.62
13,c1ncc(CN2CC(Cc3nccc4cc[nH]c34)C2)cn1,-1.06
14,CC(C)CNC(=O)C1(Cc2ccccc2-c2ccccc2)CCNC1 (stereo not given),-17.8
15,Cn1ccnc1C(=O)N1CCOC(Cc2ccc(Cl)cc2)C1 (stereo not given),9.23
16,Cn1nc(C2CCN(C(=O)c3cccs3)CC2)c2cccnc21,-8.72
17,Cc1cc(-c2cnc(N3CCSCC3)nc2-c2ccc(C)s2)on1,-2.5
18,O=C(c1cnco1)N1C[C@@H]2CC[C@H](Oc3cccc(F)c3)[C@@H]2C1,-6.18
19,N#Cc1ccccc1OCCN1CCCCC1C(=O)N1CCOCC1 (stereo not given),-45.6
20,Cc1ccc(C2CCCN2Cc2nc(-c3ccco3)no2)cc1 (stereo not given),26.1
21,Cc1nnc2n1CCN(Cc1nc3ccccc3o1)C2,-6.48
22,N#CC1(NC(=O)Cc2cc(Cl)c3c(c2)OCCO3)CCC1,-8.05

row,SMILES,cytotoxicity at 10 µM [%]
1,Cc1ccc(CCCC(=O)N2CCC(=O)Nc3cccnc32)s1,-60.7
2,Cc1ncsc1CCN(C)Cc1ccc(Br)o1,-43
3,Cn1ccnc1CCNS(=O)(=O)c1ccc(Br)cc1,3.32
4,O=C(NCCOc1ccccc1)c1ccc2c(c1)C(=O)NC2=O,4.98
5,O=C(CNc1ccccc1Cl)Nc1cc(-n2cnnn2)ccc1F,-4.38
6,COCC(C)NC(=O)CN1CCC2(CC1)OCCO2 (stereo not given),7.3
7,Cc1cccc(CNc2cncc(-n3cccn3)n2)c1,-7.09
8,Cc1ccc(C(=O)NCCCS(C)(=O)=O)c(=O)[nH]1,-7.6
9,CCCn1nc2c(cc1=O)CN(Cc1cc(C)no1)CC2,-11.6
10,Cc1noc(CN(Cc2cccs2)C2CC2)n1,-0.243
11,CN(Cc1cnn(C)c1)C(=O)CN1CCCC1Cn1cncn1 (stereo not given),12.6
12,O=C(CCc1ccc(Cl)cc1)NC1CCN(c2cccc(F)c2)CC1,-5.99
13,CC(C)OCCCNC(=O)c1cccnc1N1CCOCC1,10.5
14,CCN(C(c1cccnc1)c1cc(C)cc(C)c1)S(C)(=O)=O (stereo not given),2.88
15,Cn1cc(NC(=O)NCc2ccoc2)ccc1=O,4.14
16,CSCC(=O)N(C)Cc1ccccc1,-2.34
17,Fc1ccc(NCc2nnsc2Cl)c(OC(F)F)c1,0.811
18,CCc1nc(C)ncc1C(=O)N1CCN(CC)c2ccccc21,-10.1
19,CCCN(CC1CC1)S(=O)(=O)c1ccc(NC(C)=O)cc1,9.35
20,CN1CCC(NC(=O)Cc2csc(C(C)(C)C)n2)CC1,-2.37
21,CN(C)C(=O)CCNC(=O)NCc1ccc(Br)cc1Cl,2.96
22,O=C(O)c1cccn1-c1ccc2c(c1)OCCO2,-7.48

row,SMILES,cytotoxicity at 10 µM [%]
1,CN(CC1CC1)S(=O)(=O)c1ccc(C(F)(F)F)cc1C#N,2.95
2,CC(=O)N1CCC(NC(=O)NCc2ncc(-c3ccccc3)o2)CC1,-44.7
3,Cc1cc(C)n(-c2ccc(C(C)NS(=O)(=O)CCCS(C)(=O)=O)cc2)n1 (stereo not given),7.04
4,Cn1cc(C(=O)N2C[C@@H]3CN(S(C)(=O)=O)CCO[C@@H]3C2)cn1,8.9
5,Cc1cc(C(=O)NC2CCc3c(ccc(=O)n3CCN(C)C)C2)no1 (stereo not given),-0.58
6,Cc1csc(CN2CCC3(CC2)COC(COc2ccccn2)C3)n1 (stereo not given),-113
7,COCC(=O)NCc1cc(=O)n2c(n1)CN(Cc1ccco1)CCC2,-89.3
8,Cc1ccccc1C(=O)N1CC[C@@H]2CN(c3ncccn3)CCO[C@@H]2C1,-72.4
9,CCOCC1CN(CC2CC2)Cc2cnn(C)c21 (stereo not given),-90.4
10,CN(Cc1cccnc1)CC1CNCc2nccn2C1 (stereo not given),-77.2
11,CCS(=O)(=O)N1CCn2cc(CN(C)Cc3ccco3)nc2C1,-74.4
12,COCCC(=O)N1CC2(CCN(Cc3ccncc3)CC2)C1,-66.6
13,C[C@H]1CN(C(=O)c2cscn2)C[C@@]12CCN(c1ccsc1)C2=O,-80.7
14,OCCNc1cc(-c2ccccc2)ncn1,-7.94
15,OCCNc1cc(-c2ccncc2)ncn1,-7.88
16,CN(Cc1cc(C(C)(C)C)n[nH]1)Cc1c[nH]nc1-c1ccc(F)cc1,-4.83
17,O=S(=O)(NCc1ccccc1)Nc1cccc(Cn2cncn2)c1,5.91
18,CCc1cc(NC(CCO)c2ccc(OC)cc2)n2nccc2n1 (stereo not given),-30.4
19,Cc1nc2c(C)cccc2cc1C(=O)N1CCC2(CCNCC2)CC1,-8.37
20,CCOC(=O)N1CCN(c2nc(C)ncc2CC)CC1,-61.2
21,O=C(Cn1[nH]c2ccccc2c1=O)N1CCCC(CC2CC2)(C(=O)O)C1 (stereo not given),3.15
22,Cc1nnsc1C(=O)N1CCN(C(=O)C2CCC2)[C@@H]2CS(=O)(=O)C[C@@H]21,-2

row,SMILES,cytotoxicity at 10 µM [%]
1,Cc1ccc(C)c2c(C)c(C(=O)NCCCn3ccnn3)[nH]c12,-0.84
2,Cc1ccc(N2CCCC(c3[nH]ncc3Cc3ccccc3)C2)nn1 (stereo not given),10.4
3,CCCSc1ncc(CN2CCN(C)C(=O)C2C)cn1 (stereo not given),7.75
4,O=C(O)c1cc(C2=CCCCC2)cc(S(=O)(=O)NCc2ccccn2)c1,-46.6
5,Cc1nonc1CN1CC[C@@](O)(C2CCOCC2)[C@H](C)C1,7.31
6,CC(=O)c1cc(CC(=O)N2CCN(CCOc3ccccc3)CC2)cs1,-5.48
7,CCC(CO)N(Cc1ccccn1)Cc1ccc(-c2ccn[nH]2)s1 (stereo not given),2.66
8,CC1(C)CN(Cc2cc(C3CCCCC3)no2)CC[C@]1(C)O,-4.59
9,COCc1nc(Cn2ncn3cccc3c2=O)no1,-8.98
10,CCc1cnc(C)nc1N1CCC(Cc2cccc(C(=O)O)c2)C1 (stereo not given),2.42
11,CCN(CCO)C[C@@H]1CN(C(=O)c2sc3ccccc3c2C)C[C@@H]1CO,-10.6
12,CCCc1nc(C)cc(N2CCNC(C(=O)NC3CC3)C2)n1 (stereo not given),-56.5
13,Cc1nccnc1N1C[C@H]2CN(C3CCOCC3)C[C@@]2(C(=O)O)C1,-6.93
14,Cc1cc(N2CCC(CO)(CC3CCCCO3)CC2)c2ccccc2n1 (stereo not given),4.46
15,CCn1c(CC2CCN(C(=O)C3CNCCO3)CC2)nn(C)c1=O (stereo not given),2.14
16,CCc1[nH]c2c(CNc3cncc(C(=O)N(C)C)n3)cc(F)cc2c1C,3.86
17,N[C@H]1CN(Cc2cnc(N3CCCC3)nc2)C[C@@H]1C1CC1,-45.5
18,NC(=O)c1ccc(OCCCN2CCC3(CC2)OCCCC3O)cc1 (stereo not given),-1.18
19,CC(C)N(C)C(=O)CN1CCCC(c2ccc(C(=O)O)cc2)C1 (stereo not given),-7.74
20,O=C(O)c1cc(-c2cccs2)nc2c(Cl)cnn12,-8.33
21,Cc1ccc(NC2CCN(C(=O)c3ccc(F)c(C)c3)CC2)nn1,2.37
22,CC(C(=O)NCc1ccc(-n2cncn2)nc1)S(C)(=O)=O (stereo not given),7.41

row,SMILES,cytotoxicity at 10 µM [%]
1,Cc1ccc(CN(C)Cc2nc3c(cnn3C)c(=O)[nH]2)c(C)c1,0.403
2,O=C(c1cccn1Cc1cccs1)N1CCN(C(=O)C2CC2)CC1,-6.59
3,N#CCCN(C(=O)CN1CCCC1c1ccsc1)c1ccccc1F (stereo not given),-5.8
4,COc1ccc(-n2ccc(C(=O)N3CCC(C(N)=O)C3)n2)cc1 (stereo not given),-6.04
5,CSc1ncccc1C(=O)NCc1ccc(CS(=O)(=O)NC(C)C)cc1,4.4
6,Cc1cc(C)n(C2CCCN(C(=O)CCCNc3ncccn3)C2)n1 (stereo not given),5.15
7,Cc1ccc(NC2CCN(C(=O)Cc3cccc(F)c3)CC2)nn1,-5.23
8,CSCC[C@H](N)c1nnc(SCC(=O)Nc2ccc(Br)cc2)o1,-2.15
9,O=C(Nc1ccccc1)C1=NOC2(CCNCC2)C1,5.77
10,Cc1ncc(CN2Cc3ccccc3OC3(CCC(CO)CC3)C2)cn1 (stereo not given),0.179
11,O=C(c1cnccn1)N1CCN2C[C@H](Oc3cccc(F)c3)C[C@H]2C1,11.7
12,Fc1cccc(CN2CCC3(CCN3c3ncccn3)C2)c1 (stereo not given),15.3
13,Cc1noc(C)c1CN1CC[C@H]2OCC[C@@]2(C(=O)N2CCOCC2)C1,-77.2
14,CCn1ncc2c1C(COCC1CC1)N(Cc1c(C)noc1C)CC2 (stereo not given),12.3
15,c1cc(CO[C@@H]2CN(Cc3ccoc3)[C@@H]3CCCO[C@@H]32)ccn1,-102
16,O=C(NCC1CC1)[C@@H]1CCO[C@@H]2CCN(CCc3ccccc3)C[C@H]21,1.14
17,Cn1nc(Cn2ccnc2)c2c1CN(C(=O)c1ccoc1)C2,-58.9
18,CCN1C[C@@H]2CN(c3cc(OC)ncn3)CCC[C@]2(C(=O)O)C1,-2.58
19,CN(C)CC(=O)N1CCC2(CC1)CN(c1ccsc1)C(=O)CO2,10.1
20,O=C(NCCN1CCOCC1)c1ccn(-c2ccc3ccccn23)n1,-0.735
21,CCC(C)(C)NC(=O)c1ncn2c1CN(C)S(=O)(=O)c1ccccc1-2,-137
22,Cc1ncc2c(n1)CN(C=C1NN=C(c3occc3C)O1)CC2,-2.7
